Test results taken from ChEMBL document CHEMBL1136006, “New PET imaging agent for the serotonin transporter: [(18)F]ACF (2-[(2-amino-4-chloro-5-fluorophenyl)thio]-N,N-dimethyl-benzenmethanamine)” (J Med Chem, 2002).

What was measured:
Rattus norvegicus [1] = assay: Effect of pretreatment with (+)-McN5652 with a dose of 2 mg/kg (i.v.) on specific binding of [18F]ACF in rat brain striatum; type: ADME, organism-based; design: dose 2 mg/kg, route intravenous; details: in vivo, iv
Procedure, shortened: (§1)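 Rats pretreated iv with drug (2 mg/kg) or saline 5 min before iv [18F]ACF (50 μCi). Sacrificed 1 h after tracer. Brain regions were dissected, weighed and counted, and % dose/g was calculated against a diluted initial dose. Drug-treated rats were compared with saline controls by ANOVA/Dunnett's test (p<0.05). Three rats per point, average ± SD.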

Rattus norvegicus [2] = assay: Effect of pretreatment with methylphenidate with a dose of 2 mg/kg (i.v.) on specific binding of [18F]-ACF in rat brain remainder; type: ADME, organism-based; design: dose 2 mg/kg, route intravenous; details: in vivo, iv; procedure, shortened: as §1
Rattus norvegicus [3] = assay: Effect of pretreatment with […] with a dose of 2 mg/kg (i.v.) on specific binding of [18F]ACF in rat brain blood; type: ADME, organism-based; design: dose 2 mg/kg, route intravenous; details: in vivo, iv; procedure, shortened: as §1
Rattus norvegicus [4] = assay: Effect of pretreatment with (+)-McN5652 with a dose of 2 mg/kg (i.v.) on specific binding of [18F]ACF in rat brain blood; type: ADME, organism-based; design: dose 2 mg/kg, route intravenous; details: in vivo, iv; procedure, shortened: as §1
Rattus norvegicus [5] = species: Rattus norvegicus; assay: Organ distribution of [18F]ACF radiolabeled compound in rat kidney after 120 min; type: ADME, organism-based; details: in vivo, 2 h
Procedure, shortened: (§2)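 Rats, three per time point, under ether anesthesia; 30 μCi tracer in 0.2 mL saline injected into femoral vein. Sacrificed by cardiac excision under ether at 2, 30, 60, 120 or 240 min. Organs removed, weighed and counted; % dose/organ calculated against counts of 1% of initial dose counted at the same time. Average of three rats ± SD.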

Rattus norvegicus [6] = species: Rattus norvegicus; assay: Organ distribution of [18F]ACF radiolabeled compound in rat kidney after 30 min; type: ADME, organism-based; details: in vivo, 0.5 h; procedure, shortened: as §2
Rattus norvegicus [7] = species: Rattus norvegicus; assay: Regional brain distribution of [18F]ACF radiolabeled compound in rat striatum after 120 min; type: ADME, organism-based; details: in vivo, 2 h
Procedure, shortened: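 Rats (3 per group) under ether anaesthesia received 30 μCi tracer in 0.2 mL saline into the femoral vein. Killed by cardiac excision under ether at the set time. Striatum and other brain regions dissected, weighed and gamma-counted. % dose/g calculated against counts of a diluted 1% initial-dose standard. Values given as average ± SD of three rats.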

Rattus norvegicus [8] = species: Rattus norvegicus; assay: Regional brain distribution of [18F]-ACF radiolabeled compound in rat striatum after 2 min; type: ADME, organism-based; details: in vivo
Procedure, shortened: (§3)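 Rats (three per group) under ether anesthesia got 30 μCi tracer in 0.2 mL saline into the femoral vein and were killed by cardiac excision at the stated time. Cortex, striatum, hippocampus, cerebellum, hypothalamus and the rest of brain were dissected, weighed and gamma counted. %dose/g was taken against counts of a diluted initial dose. Regional ratios are each region's %dose/g over cerebellum's. Mean ± SD.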

Rattus norvegicus [9] = species: Rattus norvegicus; assay: Regional brain distribution of [18F]ACF radiolabeled compound in rat striatum after 30 min; type: ADME, organism-based; details: in vivo, 0.5 h
Procedure, shortened: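 Rats, three per group, under ether anaesthesia, given 30 μCi no-carrier-added tracer in 0.2 mL saline into the femoral vein. They were killed at the stated time by cardiac excision under ether. Striatum and other brain regions were dissected, weighed and counted. %dose/g was calculated against counts of 1% of the injected dose, as mean ± SD of three rats.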

Rattus norvegicus [10] = species: Rattus norvegicus; assay: Regional brain distribution of [18F]-ACF radiolabeled compound in rat hypothalamus after 120 min; type: ADME, organism-based; details: in vivo, 2 h; procedure, shortened: as §3
Rattus norvegicus [11] = species: Rattus norvegicus; assay: Organ distribution of [18F]ACF radiolabeled compound in rat liver after 2 min; type: ADME, organism-based; details: in vivo; procedure, shortened: as §2
Rattus norvegicus [12] = species: Rattus norvegicus; assay: Organ distribution of [18F]-ACF radiolabeled compound in rat lung after 2 min; type: ADME, organism-based; details: in vivo
Procedure, shortened: (§4)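 Under ether anesthesia, 30 μCi no-carrier-added tracer in 0.2 mL saline injected into the femoral vein. Rats killed by cardiac excision at the stated time. Organs were removed, weighed and counted; % dose/organ was calculated against counts of a 1% initial-dose standard. Three rats per time, average ± SD.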

Rattus norvegicus [13] = species: Rattus norvegicus; assay: Organ distribution of [18F]-ACF radiolabeled compound in rat muscle after 2 min; type: ADME, organism-based, Muscle tissue; details: in vivo; procedure, shortened: as §4
Rattus norvegicus [14] = species: Rattus norvegicus; assay: Organ distribution of [18F]-ACF radiolabeled compound in rat skin after 240 min; type: ADME, organism-based; details: in vivo, 4 h; procedure, shortened: as §4
Rattus norvegicus [15] = species: Rattus norvegicus; assay: Organ distribution of [18F]ACF radiolabeled compound in rat skin after 2 min; type: ADME, organism-based; details: in vivo; procedure, shortened: as §2
Rattus norvegicus [16] = species: Rattus norvegicus; assay: Organ distribution of [18F]-ACF radiolabeled compound in rat skin after 30 min; type: ADME, organism-based; details: in vivo, 0.5 h; procedure, shortened: as §4
Rattus norvegicus [17] = species: Rattus norvegicus; assay: Organ distribution of [18F]-ACF radiolabeled compound in rat skin after 60 min; type: ADME, organism-based; details: in vivo, 1 h; procedure, shortened: as §4
Rattus norvegicus [18] = species: Rattus norvegicus; assay: Organ distribution of [18F]ACF radiolabeled compound in rat spleen after 2 min; type: ADME, organism-based; details: in vivo; procedure, shortened: as §2
Rattus norvegicus [19] = species: Rattus norvegicus; assay: Regional brain distribution of [18F]ACF radiolabeled compound in rat cortex after 120 min; type: ADME, organism-based; details: in vivo, 2 h; procedure, shortened: as §3
Rattus norvegicus [20] = species: Rattus norvegicus; assay: Organ distribution of [18F]ACF radiolabeled compound in rat bone after 120 min; type: ADME, organism-based, Bone element; details: in vivo, 2 h; procedure, shortened: as §2
Rattus norvegicus [21] = species: Rattus norvegicus; assay: Organ distribution of [18F]-ACF radiolabeled compound in rat bone after 240 min; type: ADME, organism-based, Bone element; details: in vivo, 4 h; procedure, shortened: as §4
Rattus norvegicus [22] = species: Rattus norvegicus; assay: Organ distribution of [18F]ACF radiolabeled compound in rat bone after 2 min; type: ADME, organism-based, Bone element; details: in vivo; procedure, shortened: as §2
Rattus norvegicus [23] = species: Rattus norvegicus; assay: Regional brain distribution of [18F]ACF radiolabeled compound in rat hippocampus after 120 min; type: ADME, organism-based; details: in vivo, 2 h; procedure, shortened: as §3
Rattus norvegicus [24] = species: Rattus norvegicus; assay: Organ distribution of [18F]-ACF radiolabeled compound in rat brain after 30 min; type: ADME, organism-based; details: in vivo, 0.5 h; procedure, shortened: as §4
[25] = molecular target: Sodium-dependent noradrenaline transporter (Homo sapiens, UniProt P23975); assay: In vitro binding affinity in LLC-PK1 cells by Norepinephrine transporter binding assay by using [125I]-IPT as a radioligand; type: cell-based
Chain of Sodium-dependent noradrenaline transporter (P23975 whole entry, looked up): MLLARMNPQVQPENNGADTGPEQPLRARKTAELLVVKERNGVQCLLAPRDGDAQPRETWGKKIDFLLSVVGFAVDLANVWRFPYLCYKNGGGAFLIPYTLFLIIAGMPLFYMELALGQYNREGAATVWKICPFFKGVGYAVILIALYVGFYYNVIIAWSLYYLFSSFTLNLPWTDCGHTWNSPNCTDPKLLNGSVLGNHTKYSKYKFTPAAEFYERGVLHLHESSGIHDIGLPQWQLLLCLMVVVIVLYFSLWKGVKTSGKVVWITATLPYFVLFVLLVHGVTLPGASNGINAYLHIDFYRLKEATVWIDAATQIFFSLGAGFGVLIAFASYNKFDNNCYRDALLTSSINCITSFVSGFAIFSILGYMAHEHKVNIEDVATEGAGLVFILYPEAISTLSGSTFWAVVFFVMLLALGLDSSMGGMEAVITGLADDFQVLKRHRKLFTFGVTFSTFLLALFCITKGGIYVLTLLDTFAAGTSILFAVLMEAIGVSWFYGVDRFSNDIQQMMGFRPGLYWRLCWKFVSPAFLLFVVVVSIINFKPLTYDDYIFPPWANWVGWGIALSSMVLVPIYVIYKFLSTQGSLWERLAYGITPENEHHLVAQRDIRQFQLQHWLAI
Procedure, shortened: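 LLC-PK1 cell membrane homogenates overexpressing DAT or NET. Incubated with 0.4 nM [125I]IPT and 8–10 competitor concentrations (10^-10 to 10^-5 M) in 50 mM Tris-HCl pH 7.4, 120 mM NaCl, 0.1% BSA for 1 h at room temperature. Nonspecific binding defined with 10 μM CFT. Filtered, gamma-counted, nonlinear regression. Mean ± SEM of three determinations in duplicate.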

Rattus norvegicus [26] = assay: Ratio of effect of pretreatment with methylphenidate with a dose of 2 mg/kg (i.v.) on specific binding of [18F]ACF in rat brain hypothalamus to that of cerebellum; type: ADME, organism-based; design: dose 2 mg/kg, route intravenous; details: in vivo, iv
Procedure, shortened: (§5)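 Rats (three per point) pretreated iv with competing drug at 2 mg/kg or saline (control) 5 min before iv [18F]ACF (50 μCi). At 1 h post tracer, brain regions (cortex, striatum, hippocampus, cerebellum, hypothalamus, remainder) dissected, weighed, counted as % dose/g and expressed as ratio to cerebellum. Average ± SD; ANOVA with Dunnett's test vs saline controls, p < 0.05.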

Rattus norvegicus [27] = species: Rattus norvegicus; assay: Ratio of regional brain distribution of [18F]ACF radiolabeled compound in rat cerebellum to that of cerebellum after 30 min; type: ADME, organism-based; details: in vivo, 0.5 h; procedure, shortened: as §3
Rattus norvegicus [28] = species: Rattus norvegicus; assay: Ratio of regional brain distribution of [18F]-ACF radiolabeled compound in rat remainder to that of cerebellum after 240 min; type: ADME, organism-based; details: in vivo, 4 h; procedure, shortened: as §3
Rattus norvegicus [29] = species: Rattus norvegicus; assay: Ratio of regional brain distribution of [18F]ACF radiolabeled compound in rat hypothalamus to that of cerebellum after 120 min; type: ADME, organism-based; details: in vivo, 2 h; procedure, shortened: as §3
Rattus norvegicus [30] = assay: Ratio of effect of pretreatment with (+)-McN5652 with a dose of 2 mg/kg (i.v.) on specific binding of [18F]ACF in rat brain cerebellum to that of cerebellum; type: ADME, organism-based; design: dose 2 mg/kg, route intravenous; details: in vivo, iv; procedure, shortened: as §5
Rattus norvegicus [31] = assay: Ratio of effect of pretreatment with (+)-McN5652 with a dose of 2 mg/kg (i.v.) on specific binding of [18F]-ACF in rat brain hippocampus to that of cerebellum; type: ADME, organism-based; design: dose 2 mg/kg, route intravenous; details: in vivo, iv; procedure, shortened: as §5
Rattus norvegicus [32] = assay: Ratio of effect of pretreatment with methylphenidate with a dose of 2 mg/kg (i.v.) on specific binding of [18F]ACF in rat brain cortex to that of cerebellum; type: ADME, organism-based; design: dose 2 mg/kg, route intravenous; details: in vivo, iv; procedure, shortened: as §5

Dose/g (Rattus norvegicus [1]): 0.25%
Dose/g (Rattus norvegicus [2]): 0.38%
Dose/g (Rattus norvegicus [3]): 0.26%
Dose/g (Rattus norvegicus [4]): 0.26%
Dose/g (Rattus norvegicus [5]): 0.78 % dose/organ
Dose/g (Rattus norvegicus [6]): 2.64 % dose/organ
Dose/g (Rattus norvegicus [7]): 0.15%
Dose/g (Rattus norvegicus [8]): 1.78%
Dose/g (Rattus norvegicus [9]): 0.76%
Dose/g (Rattus norvegicus [10]): 0.17%
Dose/g (Rattus norvegicus [11]): 9.41 % dose/organ
Dose/g (Rattus norvegicus [12]): 14.9 % dose/organ
Dose/g (Rattus norvegicus [13]): 14.3 % dose/organ
Dose/g (Rattus norvegicus [14]): 1.53 % dose/organ
Dose/g (Rattus norvegicus [15]): 4.76 % dose/organ
Dose/g (Rattus norvegicus [16]): 6.51 % dose/organ
Dose/g (Rattus norvegicus [17]): 5.97 % dose/organ
Dose/g (Rattus norvegicus [18]): 0.64 % dose/organ
Dose/g (Rattus norvegicus [19]): 0.09%
Dose/g (Rattus norvegicus [20]): 0.28 % dose/organ
Dose/g (Rattus norvegicus [21]): 0.27 % dose/organ
Dose/g (Rattus norvegicus [22]): 0.01 % dose/organ
Dose/g (Rattus norvegicus [23]): 0.14%
Dose/g (Rattus norvegicus [24]): 1.28 % dose/organ
Ki [25]: 650 nM
Ratio (Rattus norvegicus [26]): 3.05
Ratio (Rattus norvegicus [27]): 1
Ratio (Rattus norvegicus [28]): 1.58
Ratio (Rattus norvegicus [29]): 3.23
Ratio (Rattus norvegicus [30]): 1
Ratio (Rattus norvegicus [31]): 1.93
Ratio (Rattus norvegicus [32]): 2.02
Structure (SMILES): CN(C)Cc1ccccc1Sc1cc(F)c(Cl)cc1N
